The test system of one data set is A498. Nature of the data set: cells. The class given is functional. To be noted: Homo sapiens, A498, 72 h.
The test system of another data set is MCF7. Briefly: cells. The class given is functional. The conditions noted are these: Homo sapiens, MCF7, 48 h.
A further data set relates to COLO 205. Nature of the data set: Growth inhibition of human COLO205 cells after 72 hrs by MTS assay. The class given is functional. To be noted: COLO 205, 72 h. Background: Tetrazolium dyes change colour on reduction, which living cells bring about.
The next data set addresses Histone deacetylase. Nature of the data set: Inhibition of HDAC in human HeLa cell nuclear extracts using Ac-Arg-Gly-Lys(Ac)-AMC substrate by fluorimetry. The class given is protein assay.
In a further data set the test system is HCT-116. Briefly: Growth inhibition of human HCT116 cells after 72 hrs by MTS assay. The class given is functional. The conditions noted are these: HCT-116, 72 h.
The subject of another data set is NCI-H460. Nature of the data set: Growth inhibition of human NCI-H460 cells after 72 hrs by MTS assay. The class given is functional. To be noted: NCI-H460, 72 h.
A further data set deals with HL-60(TB). Briefly: cells. The class given is functional. To be noted: Homo sapiens, HL-60, 72 h.
For another data set, the system named is OVCAR-4. Briefly: cells. The class given is functional. The conditions noted are these: Homo sapiens, OVCAR-4, 72 h.
The next data set deals with TK-10. Briefly: cells. The class given is functional. The conditions noted are these: Homo sapiens, TK-10, 72 h.
The test system of a further data set is SN12C. Nature of the data set: cells. The conditions noted are these: Homo sapiens, 72 h. The class given is functional.
A further data set deals with SR. Briefly: Growth inhibition of human SR cells after 72 hrs by MTS assay. The class given is functional.
For another data set, the system named is NCI-H322M. Briefly: Growth inhibition of human NCI-H322M cells after 72 hrs by MTS assay. The class given is functional.
A further data set has as its system SF-295. Briefly: cells. The class given is functional. To be noted: Homo sapiens, SF-295, 72 h.
Another data set relates to OVCAR-5. Briefly: Growth inhibition of human OVCAR5 cells after 72 hrs by MTS assay. The class given is functional. The conditions noted are these: OVCAR-5, 72 h.
Another data set in a line: cells. The class given is functional. To be noted: Homo sapiens, Hs-578T, 72 h.
In a further data set the test system is RXF 393. Briefly: cells. The class given is functional. To be noted: Homo sapiens, RXF 393, 72 h.
For a further data set, the system named is UACC-257. Nature of the data set: cells. The class given is functional. To be noted: Homo sapiens, UACC-257, 72 h.
Another data set has as its system MOLT-4. Nature of the data set: Growth inhibition of human MOLT4 cells after 72 hrs by MTS assay. The class given is functional. To be noted: MOLT-4, 72 h.
For a further data set, the system named is SNB-19. Nature of the data set: cells. The class given is functional. The conditions noted are these: Homo sapiens, SNB-19, 72 h.
Another data set relates to UO-31. Nature of the data set: cells. The class given is functional. To be noted: Homo sapiens, UO-31, 72 h.
Data set [1] is described as follows: Apparent permeability from basolateral to apical side in human Caco2 cells at 10 uM. The class given is ADME, cell-based. To be noted: Caco-2. In a few lines: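 Caco-2 monolayers, test compound at 10 μM. Apparent permeability measured in both directions, apical to basolateral and basolateral to apical. Efflux ratio = P_app B to A / P_app A to B. Run by a contract lab following published methods. Mean of three independent triplicate experiments.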
A general note: Caco-2 cells form a polarised layer with tight junctions and transporters.

The subject of a further data set is NCI-H226. Briefly: cells. The class given is functional. To be noted: Homo sapiens, NCI-H226, 72 h.
In the next data set the test system is SNB-75. Nature of the data set: Growth inhibition of human SNB75 cells after 72 hrs by MTS assay. The class given is functional. The conditions noted are these: SNB-75, 72 h.
A further data set deals with DU-145. Nature of the data set: cells. The class given is functional. The conditions noted are these: Homo sapiens, DU-145, 72 h.

One may read the GI50 as the concentration that inhibits growth by half. Low values mean greater sensitivity of the cells, high ones lower sensitivity of the cells. A word on the IC50: it is the concentration that inhibits the measured activity by half. Higher therefore signals lower potency. A word on the Papp B→A: it is the apparent permeability from the basolateral to the apical side of a cell layer. As to `CC(C)[C@@H](c1nc2ccccc2o1)n1cc(/C=C/C(=O)NO)nn1`, the concentration for 50% growth inhibition (GI50) in the data set with A498 stood at 180 nM; with MCF7, 180 nM; with COLO 205 it was 140 nM; with HCT-116 it was 38 nM; in the data set with NCI-H460, 150 nM; with HL-60(TB), 190 nM. Moreover, the GI50 in the data set on OVCAR-4 came out at 700 nM; in the data set on TK-10 it was 44 nM; in the data set on SN12C, 360 nM; with SR, 90 nM; in the data set on NCI-H322M, 140 nM; in the data set with SF-295, 120 nM. For the same compound, the GI50 stood at 140 nM in the data set on OVCAR-5; 580 nM in “cells”; 180 nM with RXF 393; 88 nM in the data set on UACC-257; 72 nM with MOLT-4; 430 nM in the data set on SNB-19. For the same compound, the GI50 in the data set with UO-31 came out at 60 nM; in the data set on NCI-H226, 540 nM; in the data set on SNB-75 it was 250 nM; with DU-145, 160 nM. The 50% inhibitory concentration (IC50) at Histone deacetylase was found to be 7 nM. In data set [1], the Papp B→A at 10 µM is 7.61 ×10⁻⁶ cm/s.
